{"source": "paper PMC4000071", "about": "(Journal of Toxicologic Pathology, 2014)", "key": {"[1]": {"conditions": "man, 5 mg projected efficacious dose; cited from earlier work"}, "rat [2]": {"system": "rat", "assay": "14-day rat study", "format": "in vivo", "conditions": "14-day study, unpublished data"}, "adrenergic α1A receptor": {"target": "T1, adrenergic α1A receptor (Homo sapiens, UniProt P35348)", "T1 sequence (P35348 1-466)": "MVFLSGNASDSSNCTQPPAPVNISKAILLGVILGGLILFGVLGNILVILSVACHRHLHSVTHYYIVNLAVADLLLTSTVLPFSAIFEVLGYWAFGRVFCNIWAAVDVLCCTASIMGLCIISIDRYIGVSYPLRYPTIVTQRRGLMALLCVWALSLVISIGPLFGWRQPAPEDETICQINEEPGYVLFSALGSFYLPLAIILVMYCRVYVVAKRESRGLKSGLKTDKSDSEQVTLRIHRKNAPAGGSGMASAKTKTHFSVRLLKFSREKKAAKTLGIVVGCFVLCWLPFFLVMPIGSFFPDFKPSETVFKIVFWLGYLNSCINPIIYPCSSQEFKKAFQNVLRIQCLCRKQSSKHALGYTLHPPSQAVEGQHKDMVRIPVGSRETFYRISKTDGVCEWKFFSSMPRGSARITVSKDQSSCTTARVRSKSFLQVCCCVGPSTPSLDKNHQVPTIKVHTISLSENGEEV", "assay": "secondary pharmacology screens, α1A", "format": "biochemical", "conditions": "10 µM"}, "guinea pig": {"system": "guinea pig", "conditions": "0.6 µmol/kg. p.o.; cited from earlier work"}, "brain 5-HT1B receptors [3]": {"system": "brain 5-HT1B receptors", "conditions": "cited from earlier work"}, "[4]": {"conditions": "cited from earlier work"}, "p-glycoprotein": {"system": "p-glycoprotein", "conditions": "cited from earlier work"}, "beagle dogs": {"system": "beagle dogs", "assay": "1-month", "format": "in vivo"}, "[5]": {"system": "mitochondrial oxidative phosphorylation", "assay": "mitochondrial oxidative phosphorylation inhibition", "format": "biochemical", "conditions": "unpublished data"}, "dogs": {"system": "dogs", "assay": "cardiovascular telemetry study in dogs", "format": "in vivo", "conditions": "dog"}, "brain 5-HT1B receptors [6]": {"system": "brain 5-HT1B receptors", "conditions": "non-human primates; cited from earlier work"}, "[7]": {"assay": "3-month toxicity study, toxicokinetics", "format": "in vivo, beagle dogs", "conditions": "30 mg/kg/day", "in_short": "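Dogs received 7, 15 or 30 mg/kg/day by oral gavage for 3 months. Serial blood was drawn on Days 1, 23, 56 and 91, pre-dose and from 0.5 to 24 h post-dose. One decedent was sampled on Day 86 before euthanasia. Plasma drug was measured and tmax, Cmax, AUC and t1/2 were derived.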"}, "rat [8]": {"system": "rat", "assay": "rat 1- and 3-month repeat dose toxicity", "format": "in vivo"}, "[9]": {"assay": "rat systemic and brain exposure", "format": "in vivo", "conditions": "25 mg/kg/day (NOEL for neuropathology), unpublished results"}, "dog pharmacokinetics": {"assay": "dog pharmacokinetics", "format": "in vivo"}, "healthy volunteers": {"system": "healthy volunteers", "conditions": "single ascending oral doses from 1 to 40 mg; cited from earlier work"}, "phospholipidosis (PLD)": {"system": "phospholipidosis (PLD)", "assay": "in vitro PLD screen", "format": "cell-based", "conditions": "read-out: EC50 (phospholipogenic, in vitro); in vitro PLD screen; unpublished data"}, "adrenergic α1B receptor": {"target": "T2, adrenergic α1B receptor (Homo sapiens, UniProt P35368)", "T2 sequence (P35368 1-520)": "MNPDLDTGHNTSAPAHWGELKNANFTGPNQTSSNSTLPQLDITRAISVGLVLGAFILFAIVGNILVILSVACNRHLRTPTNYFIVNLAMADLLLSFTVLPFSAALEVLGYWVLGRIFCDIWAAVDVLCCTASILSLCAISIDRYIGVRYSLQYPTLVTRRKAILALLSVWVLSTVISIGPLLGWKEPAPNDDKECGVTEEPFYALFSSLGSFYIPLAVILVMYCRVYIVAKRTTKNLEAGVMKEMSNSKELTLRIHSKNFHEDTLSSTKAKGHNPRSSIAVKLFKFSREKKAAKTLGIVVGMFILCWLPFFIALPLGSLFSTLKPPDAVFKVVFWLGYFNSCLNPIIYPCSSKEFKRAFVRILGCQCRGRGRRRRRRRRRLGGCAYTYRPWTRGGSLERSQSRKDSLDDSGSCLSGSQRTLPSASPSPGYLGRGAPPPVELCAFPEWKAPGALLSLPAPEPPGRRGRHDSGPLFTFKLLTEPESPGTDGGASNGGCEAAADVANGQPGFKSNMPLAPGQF", "assay": "secondary pharmacology screens, α1B", "format": "biochemical", "conditions": "10 µM"}, "[10]": {"target": "human 5-hydroxytryptamine 1B (serotonin, or 5-HT1B) receptor", "conditions": "antagonist; cited from earlier work"}}, "note": "Read-outs that look alike come from different tables or passages of the source."}
{"smiles": "COc1cc2c(c(N3CCN(C)CC3)c1)O[C@@H](C(=O)Nc1ccc(N3CCOCC3)cc1)CC2", "note": "[AZD3783, (2R)-6-methoxy-8-(4-methylpiperazin-1-yl)-N-(4-morpholin-4-ylphenyl) chromane-2-carboxamide]", "values": [{"measurement": "estimated AUC", "setting": "[1]", "result": 0.383, "unit": "µM·h"}, {"measurement": "PLD in tissues", "setting": "rat [2]", "result": "dose-dependent PLD in a limited number of tissues"}, {"measurement": "activity at adrenergic α1A receptor", "setting": "adrenergic α1A receptor", "result": "antagonist"}, {"measurement": "anxiolytic and anti-depressant efficacy", "setting": "guinea pig", "result": "elicit effects indicative of anxiolytic and anti-depressant efficacy"}, {"measurement": "extracellular serotonin in the brain", "setting": "guinea pig", "result": "increase extracellular serotonin in the brain"}, {"measurement": "binding to brain 5-HT1B receptors (PET)", "setting": "brain 5-HT1B receptors [3]; human subjects", "result": "bind dose-dependently"}, {"measurement": "receptor occupancy in brain region", "setting": "brain 5-HT1B receptors [3]; man, 5 mg dose", "result": 50, "unit": "%"}, {"measurement": "blood brain barrier crossing", "setting": "[4]", "result": "readily crosses the blood brain barrier"}, {"measurement": "p-glycoprotein substrate", "setting": "p-glycoprotein", "result": "not likely to be a p-glycoprotein substrate"}, {"measurement": "brain microscopic findings", "setting": "beagle dogs; 2.3 mg/kg/day, 4 weeks", "result": "No treatment-related microscopic change in the brain"}, {"measurement": "brain microscopic findings, other three dogs", "setting": "beagle dogs; 47 mg/kg/day, 4 weeks", "result": "minimal to moderate foamy cytoplasmic vacuolation of neurons"}, {"measurement": "mortality", "setting": "beagle dogs; a male in the 47 mg/kg/day group, severe clinical signs", "result": "euthanized on Day 20"}, {"measurement": "brain microscopic findings, decedant", "setting": "beagle dogs; male, 47 mg/kg/day, euthanized Day 20", "result": "neuronal degeneration and necrosis microscopically, accompanied by minimal gliosis in the medulla oblongata"}, {"measurement": "brain microscopic findings", "setting": "beagle dogs; two dogs, 14 mg/kg/day, 4 weeks", "result": "minimal granular, yellowish pigmentation in the cytoplasm of neurons in the medulla oblongata"}, {"measurement": "inhibition of mitochondrial oxidative phosphorylation", "setting": "[5]", "result": "not a direct inhibitor"}, {"measurement": "cardiovascular effect (telemetry)", "setting": "dogs; 14 mg/kg/day", "result": "no effect"}, {"measurement": "cardiovascular effect (telemetry)", "setting": "dogs; 47 mg/kg", "result": "modest tachycarda with decrease in blood pressure"}, {"measurement": "binding to brain 5-HT1B receptors (PET)", "setting": "brain 5-HT1B receptors [6]", "result": "bind dose-dependently"}, {"measurement": "plasma concentration", "setting": "[7]; decedent female, prior to euthanasia on Day 86", "result": 17, "unit": "µM"}, {"measurement": "exposure relative to predicted therapeutic exposure", "setting": "[7]; dog, 3-month study", "result": 350, "unit": "fold"}, {"measurement": "PLD", "setting": "rat [8]", "result": "caused generalized PLD"}, {"measurement": "nervous tissue pathology", "setting": "rat [8]; 1 month, 126 mg/kg/day", "result": "minimal neuronal vacuolation in the DRG and brain stem"}, {"measurement": "nervous tissue pathology (DRG, brain stem, spinal cord)", "setting": "rat [8]; 3 months, 100 mg/kg/day, unpublished results", "result": "minimal to slight neuronal vacuolation with eosinophilic deposits"}, {"measurement": "AUC", "setting": "[9]", "result": 84, "unit": "µM·h"}, {"measurement": "steady state volume of distribution", "setting": "dog pharmacokinetics", "result": 4.3, "unit": "L/kg"}, {"measurement": "plasma clearance", "setting": "dog pharmacokinetics; after IV dosing", "result": 18, "unit": "mL/min/kg"}, {"measurement": "F (oral)", "setting": "dog pharmacokinetics; oral dosing", "result": 58, "unit": "%"}, {"measurement": "tolerability", "setting": "healthy volunteers", "result": "well tolerated"}, {"measurement": "EC50", "setting": "phospholipidosis (PLD)", "result": 164, "unit": "µM"}, {"measurement": "activity at adrenergic α1B receptor", "setting": "adrenergic α1B receptor", "result": "antagonist"}, {"measurement": "Ki", "setting": "[10]", "result": 0.0125, "unit": "µM"}]}
